Published values of several laboratories.
Compare with care: the assays were run in different laboratories.
Target: Serine/threonine-protein kinase 32C (STK32C, Homo sapiens, UniProt Q86UX6)

| SMILES | observed | action | method | concentration | endpoint | value |
| --- | --- | --- | --- | --- | --- | --- |
| CC(C)(O)[C@H]1CC[C@H](Nc2ccc3ncc(-c4cccc(C(F)(F)F)c4)n3n2)CC1 | enzyme activity | inhibitor | – | 1 µM | remaining activity | 83.2% |
| COc1cc(Cl)c(C(=O)N[C@@H](CN[C@H]2CC[C@@H](N)CC2)Cc2ccc(C#N)cc2)cc1-c1ccc(CN[C@H](C)c2ccc(C)cc2)o1 | enzyme activity | inhibitor | – | 1 µM | remaining activity | 95% |
| CS(=O)(=O)Nc1cccc(-c2csc(NC(=O)CSc3nc4nccnc4c(=O)n3CCc3ccccc3)n2)c1 | enzyme activity | inhibitor | – | 10 µM | inhibition | -5% |
| CN1CC(Oc2cnc(C#N)cc2-c2ccn3nc(NC(=O)C4CC4)cc3c2)C1 | enzyme activity | inhibitor | – | 1 µM | inhibition | -5% |
| O=C(CSc1nc2nccnc2c(=O)n1CCc1ccccc1)Nc1nccs1 | enzyme activity | inhibitor | – | 10 µM | inhibition | -9% |
| Cc1nc(C2CCN(C(=O)c3ccc(OC(F)(F)F)cc3N)CC2)c2ncc(N3CCN(C)CC3)cc2n1 | cell-free assay | – | competition with immobilised ligand | 1 µM | remaining binding | 100% |
| CCCCNc1ncc2c(-c3ccc(F)cc3)nn(C[C@H]3CC[C@H](N)CC3)c2n1 | target engagement in cells | inhibitor | chemoproteomics | 20 mM | inhibition | 55% |
| O=C(Nc1cnn(-c2csc(C(=O)NC3COC3)c2)c1)Nc1ccccc1Cl | enzyme activity | inhibitor | – | 5 µM | remaining activity | 113% |
| CN(C)C(=O)Cn1cc(-c2nc(C3(c4ccc(-c5cnc(N)nc5)cc4)CC3)no2)cn1 | cell-free assay | – | competition with immobilised ligand | 1 µM | remaining binding | 100% |
| Cc1ccc(C(=O)Nc2ccc(CN3CCN(C)CC3)c(C(F)(F)F)c2)cc1C#Cc1cnc2cccnn12 | enzyme activity | – | – | 23.5 nM | remaining activity | 100% |
| Nc1ncnc2occ(-c3ccc(NC(=O)Nc4cc(C(F)(F)F)ccc4F)cc3)c12 | cell-free assay | – | – | 20 µM | remaining signal | 91% |
| COc1cccc2c(NCc3ccccc3)nc(-n3c(N)nc4ccccc43)nc12 | target engagement in cells | inhibitor | chemoproteomics | 20 mM | inhibition | 13.6% |
| O=C(Nc1cnn(-c2csc(C(=O)NC3COC3)c2)c1)Nc1c(F)cccc1Cl | enzyme activity | inhibitor | – | 5 µM | remaining activity | 90.7% |
